HIF act: HIF pathway transcriptional activation; actives 0.32% (n = 300,000); AID 1910; U2OS HRE-luciferase reporter, luminescence; normalized: DMSO 0%, desferrioxamine 100%; activation, % at 7.5 µM (by protocol);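 active means mean activation of at least 10% of the iron chelator positive control signal, with at least half of replicates also reaching 10%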
PolyA inhibitor: blocks polyadenylation in yeast reporter cells. S. cerevisiae SKY197-pL101 polyadenylation reporter, beta-gal luminescence; efflux-impaired pdr1/pdr3 knockout yeast; score 100 = 6 SD above DMSO. activity score, % at 12 µM. actives 0.02% (n = 300,000);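 active means lowest replicate activity score at least 50, where 100 means six control SD above control mean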;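 further: yeast exposed to compound for 9 h at 30 °C; higher score means more reporter readthrough which indicates perturbed polyadenylation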
T cruzi repl: blocks replication of Trypanosoma cruzi | T. cruzi beta-gal in NIH3T3, luminescence, 90 h | inhibition, % (test concentration not listed) | actives 1.4% (n = 300,000) | AID 1885;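 active means mean inhibition across valid replicates above about 55%, limit read from the data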;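 further: signal also drops with host cell toxicity which is not excluded here; higher percent means less beta-gal luminescence so fewer parasites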
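System: NIH/3T3 fibroblasts plus reporter T. cruzi. Medium: DMEM plus 2% FBS. Probe or stimulus: 5000 reporter trypomastigotes per well. Compound: single 50 nL compound addition per well in DMSO. Incubation: co-culture of at least 90 h after 3 h attachment. Detection: GalScreen β-gal luminescence, detergent lysis, 60 min. Evaluation: parasite load inhibition, %.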
CSC inhib: blocks cancer stem cells | cancer stem cell-like cells viability, luminescence | inhibition, % at 7.5 µM | actives 1.1% (n = 300,000); in the data active means inhibition above about 75%; tested in HMLE shEcad cells
Beta apoptosis: beta cell apoptosis inhibition; INS-1E cytokine-induced death, ATP luminescence, 48 h; percent of positive-control rescue, neutral wells zero; protection from apoptosis, % (no concentration beside the values); actives 0.8% (n = 300,000); AID 435005;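 active means Every replicate reaches about 75%, or at least half do and their mean reaches it too, limit read from the data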;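 further: higher means more ATP so stronger rescue from cytokine killing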
Calb FLC: C. albicans growth modulation with fluconazole. actives 0.57% (n = 300,000). growth inhibition, % (no concentration beside the values). AID 1979. C. albicans CaCi-2 (fluconazole-resistant clinical isolate) + fluconazole, Alamar Blue growth, 48 h;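 active means growth inhibition above about 58% in most replicates, limit read from the data, passing the limit was not always enough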;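 further: all wells also contain fluconazole at 8 µg/ml as a sub-toxic cotreatment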
Numbers stand for hits; ! = a repeat was not active. Compounds with a hit are over-represented: about 3.1% of the library has one in this group of screens.

CN(C)c1ccc2c(c1)Sc1cc(N(C)C)ccc1N2C(=O)c1ccccc1 was read as HIF act inactive, PolyA inhibitor inactive, T cruzi repl 60, CSC inhib inactive, Beta apoptosis inactive and Calb FLC inactive.
O=C(N/N=C/c1ccsc1)c1cc(-c2cccs2)nc2ccccc12 was read as HIF act inactive, PolyA inhibitor inactive, T cruzi repl inactive, CSC inhib inactive, Beta apoptosis inactive and Calb FLC inactive.
For COc1cc(/C=C2\SC(=S)N(NC(=O)c3ccc(O)c(OC)c3)C2=O)ccc1O the results were HIF act inactive, PolyA inhibitor inactive, T cruzi repl inactive and Calb FLC inactive.
For Nc1nsc2ccccc12 the results were HIF act inactive, PolyA inhibitor inactive, T cruzi repl inconclusive, CSC inhib inactive, Beta apoptosis inactive and Calb FLC 87.1.
O=C(COc1cccc(C(F)(F)F)c1)N1CCN(c2ccccc2O)CC1 was read as HIF act inactive, PolyA inhibitor inactive, T cruzi repl inactive, CSC inhib inactive, Beta apoptosis inactive and Calb FLC inactive.
Cc1oc(-c2ccc(Cl)cc2)cc1C(=O)/C(C#N)=C/Nc1cccc(OC(F)(F)F)c1 was read as HIF act 43.3, PolyA inhibitor inactive, T cruzi repl inactive, CSC inhib inactive, Beta apoptosis inactive and Calb FLC inactive.
For N#Cc1c(NC(=O)CSc2ncccn2)oc(-c2ccccc2)c1-c1ccccc1 the results were HIF act inactive, PolyA inhibitor inactive, T cruzi repl inactive, CSC inhib inactive, Beta apoptosis inactive and Calb FLC inactive.
For CCC(c1nnnn1CCc1ccccc1)N(Cc1ccco1)Cc1cc2c(C)ccc(C)c2[nH]c1=O (stereo not drawn) the results were HIF act inactive, PolyA inhibitor inactive, T cruzi repl 55.4, CSC inhib inactive, Beta apoptosis inactive and Calb FLC inactive.
CCCOP(=O)(c1ccc(N(C)C)cc1)C(Nc1ccccc1)c1ccc(C)cc1 (stereo not drawn) was read as PolyA inhibitor 59, CSC inhib inactive, Beta apoptosis inactive and Calb FLC inactive.
Screening O=C1N[C@@H](Cc2cn(S(=O)(=O)c3c(F)c(F)c(F)c(F)c3F)c3ccccc23)C(=O)N[C@H]1Cc1ccccc1 returned HIF act inactive, PolyA inhibitor inactive, T cruzi repl inactive, CSC inhib inactive and Calb FLC inactive.
Screening CC(C)CCN1CCN(C2CCN(c3ccc4c(c3)OCO4)CC2)CC1CCO (stereo not drawn) returned HIF act inactive, PolyA inhibitor inactive, T cruzi repl 66.2, CSC inhib inactive, Beta apoptosis inactive and Calb FLC inactive.
`COc1ccc(CCNCc2cc(C)n(-c3ccc(OC)cc3)c2C)cc1` gave HIF act inactive, PolyA inhibitor inactive, T cruzi repl 65.5, CSC inhib inactive, Beta apoptosis inactive and Calb FLC inactive.
For Cc1ccccc1OCc1nc2ccccc2c(=O)n1N the results were HIF act inactive, PolyA inhibitor inactive, T cruzi repl inactive, CSC inhib inactive, Beta apoptosis inactive and Calb FLC inactive.
For C(#Cc1ccccc1)C[N+]1(CC#Cc2cccc3ccccc23)CCCC1 the results were HIF act inactive, PolyA inhibitor inactive, T cruzi repl inactive, CSC inhib inactive, Beta apoptosis 76.9 and Calb FLC 90.3.
Cc1cc(C(=O)CN2CCN(CC(=O)Nc3ccc(F)cc3)CC2)c(C)n1C1CC1 was read as CSC inhib inactive and Beta apoptosis inactive.
Cc1nnsc1C(=O)NC1CCCc2c1cnn2-c1ccccc1F (stereo not drawn) was read as HIF act inactive, PolyA inhibitor inactive, T cruzi repl inactive, CSC inhib inactive, Beta apoptosis inactive and Calb FLC inactive.
`CC(C)CCOc1ccc(C2CC(=O)N(C)C2=O)cc1` (stereo not drawn) gave HIF act inactive, PolyA inhibitor inactive, T cruzi repl inactive, CSC inhib inactive, Beta apoptosis inactive and Calb FLC inactive.
Screening Cc1nn(-c2ccccc2)c(C)c1/C=N/n1c(-c2ccc(C(C)(C)C)cc2)n[nH]c1=S returned HIF act inactive, PolyA inhibitor inactive, T cruzi repl inactive, CSC inhib 80, Beta apoptosis inactive and Calb FLC inactive.
`C/C(=C\C(=O)OCC(=O)NCc1ccccc1)C(=O)OCC(=O)NCc1ccccc1` gave HIF act 441, PolyA inhibitor inactive, T cruzi repl inactive, CSC inhib inactive, Beta apoptosis inactive and Calb FLC inactive.
CC1=NNC(=O)/C1=C\c1cn(-c2ccccc2)nc1-c1ccccc1 was read as HIF act inactive, T cruzi repl inactive, CSC inhib inactive, Beta apoptosis 109.1 and Calb FLC inactive.
For COc1cc(C(=O)NCC2CCCO2)ccc1OCc1ccc(Cl)cc1Cl (stereo not drawn) the results were HIF act inactive, PolyA inhibitor inactive, T cruzi repl inactive, CSC inhib inactive, Beta apoptosis inactive and Calb FLC inactive.
For C/C(=N\NC(=O)c1cccc(S(=O)(=O)N2CCOCC2)c1)c1ccc(OCC(=O)N(C)C)cc1 the results were HIF act inactive, PolyA inhibitor inactive, T cruzi repl inactive, CSC inhib inactive, Beta apoptosis inactive and Calb FLC inactive.
For COc1ccc2c(c1)sc1nc(=O)ccn12 the results were HIF act inactive, PolyA inhibitor inactive, T cruzi repl inactive, CSC inhib inactive and Calb FLC inactive.
For COc1ccc(C(=O)On2c(-c3ccc(Br)cc3)nc3ccccc3c2=O)cc1 the results were HIF act inactive, PolyA inhibitor inactive, T cruzi repl inactive, CSC inhib inactive, Beta apoptosis inactive and Calb FLC 104.
CCOC(=O)CNc1nc(C(C)(C)C)nc2c1nnn2Cc1ccccc1Cl was read as HIF act inactive, PolyA inhibitor inactive, T cruzi repl 61.1, CSC inhib inactive and Calb FLC inactive.
For CC(Oc1cc(Cl)ccc1Cl)C(=O)N/N=C\c1ccnn1C (stereo not drawn) the results were HIF act inactive, PolyA inhibitor inactive, T cruzi repl inactive, CSC inhib inactive, Beta apoptosis inactive and Calb FLC inactive.
For CCOC(=O)N1CCN(C(=O)c2ccc(Cn3c(=S)[nH]c4cc5c(cc4c3=O)OCO5)cc2)CC1 the results were HIF act inactive, PolyA inhibitor inactive, T cruzi repl inactive, Beta apoptosis inactive and Calb FLC inactive.
Screening COc1cc(-c2cc(-c3ccccc3)nc(SCC(=O)Nc3nccs3)c2C#N)cc(OC)c1OC returned HIF act inactive, PolyA inhibitor inactive, T cruzi repl 55.2, CSC inhib inactive, Beta apoptosis inactive and Calb FLC inactive.
For CCN(C(=O)c1ccc2c(SCC(=O)O)c3c(nc2c1)CCC3)c1cc(Cl)ccc1OC the results were HIF act inactive, PolyA inhibitor inactive, T cruzi repl inactive, CSC inhib inactive, Beta apoptosis inactive and Calb FLC inactive.

Assay outcomes as filed in PubChem.
